Data reported in ChEMBL document CHEMBL3627671, “Novel derivatives of nitro-substituted salicylic acids: Synthesis, antimicrobial activity and cytotoxicity” (Bioorg Med Chem, 2015).
In brackets after ≈: the same amount, converted by molar mass.

Key:
[1] = system: Trichosporon asahii; assay: Antifungal activity against Trichosporon asahii 1188 after 48 hrs by microdilution broth method; assay type: functional; details: Trichosporon asahii, 1188, 48 h
In short: (§1)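 CLSI M27-A3 broth microdilution in RPMI 1640 with glutamine, buffered to pH 7.0 with MOPS; DMSO diluent. Yeast inoculum 5 × 10^3 ± 0.2 CFU/mL. Moulds grown on Sabouraud agar 3–10 days before spore harvest, final inoculum 0.5-5 × 10^4 CFU/mL, checked in a Bürker chamber. Incubated dark, humid, 35 °C, read at 24 and 48 h visually and at 540 nm. MIC taken as ≥80% (yeasts) or ≥50% (filamentous) growth reduction versus control.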

[2] = system: Trichosporon asahii; assay: Antifungal activity against Trichosporon asahii 1188 after 24 hrs by microdilution broth method; assay type: functional; details: Trichosporon asahii, 1188, 24 h; in short: as §1
[3] = system: Candida albicans; assay: Antifungal activity against Candida albicans ATCC 44859 after 48 hrs by microdilution broth method; assay type: functional; details: ATCC 44859, 48 h; in short: as §1
[4] = system: Aspergillus fumigatus; assay: Antifungal activity against Aspergillus fumigatus 231 after 24 hrs by microdilution broth method; assay type: functional; details: Aspergillus fumigatus, 231, 24 h; in short: as §1
[5] = system: Staphylococcus epidermidis; assay: Antibacterial activity against Staphylococcus epidermidis H 6966/08 after 48 hrs by microdilution broth method; assay type: functional; details: H 6966/08, 48 h
In short: (§2)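 Mueller-Hinton broth microdilution (modified M07-A07), pH 7.4 (±0.2). Compounds dissolved in DMSO, tested at final 500 to 0.49 µmol/L. Inoculum in sterile water matched to 0.5 McFarland. Incubated in the dark, humid atmosphere, 35 °C, read at 24 and 48 h visually and at 540 nm. MIC taken as ≥95% growth reduction (IC95) versus control.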

[6] = system: Pseudomonas aeruginosa; assay: Antibacterial activity against Pseudomonas aeruginosa CCM 1961 after 24 hrs by microdilution broth method; assay type: functional; details: CCM 1961, 24 h; in short: as §2
[7] = system: Mycobacterium avium; assay: Antimycobacterial activity against Mycobacterium avium 330/80 after 14 days; assay type: functional; details: 330/80, 336 h
[8] = Selectivity index, ratio of CI50 for human HepG2 cells to MIC100 for Mycobacterium tuberculosis H37Rv 331/88
[9] = system: Trichophyton mentagrophytes; assay: Antifungal activity against Trichophyton mentagrophytes 445 after 24 hrs by microdilution broth method; assay type: functional; details: Trichophyton mentagrophytes, 445, 24 h
[10] = system: Mycobacterium kansasii; assay: Antimycobacterial activity against Mycobacterium kansasii 235/80 after 21 days; assay type: functional; details: 235/80, 504 h
In short: (§3)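 Šula's semisynthetic medium micromethod at 37 °C, read after 7, 14 and 21 days. The 1.0 McFarland suspension was diluted 10^-4. MIC determined. 6509/96 is a clinical isolate.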

[11] = system: Klebsiella pneumoniae; assay: Antibacterial activity against Klebsiella pneumoniae D 11750/08 after 24 hrs by microdilution broth method; assay type: functional; details: D 11750/08, 24 h; in short: as §2
[12] = system: Klebsiella pneumoniae; assay: Antibacterial activity against ESBL-positive Klebsiella pneumoniae J 14368/08 after 48 hrs by microdilution broth method; assay type: functional; details: J 14368/08, 48 h; in short: as §2
[13] = system: Lichtheimia corymbifera; assay: Antifungal activity against Absidia corymbifera 272 after 24 hrs by microdilution broth method; assay type: functional; details: Lichtheimia corymbifera, 272, 24 h; in short: as §1
[14] = system: Nakaseomyces glabratus; assay: Antifungal activity against Candida glabrata 20/I after 24 hrs by microdilution broth method; assay type: functional; in short: as §1
[15] = system: Staphylococcus aureus; assay: Antibacterial activity against Staphylococcus aureus CCM 4516/08 after 24 hrs by microdilution broth method; assay type: functional; details: CCM 4516/08, 24 h
[16] = system: Nakaseomyces glabratus; assay: Antifungal activity against Candida glabrata 20/I after 48 hrs by microdilution broth method; assay type: functional; in short: as §1
[17] = system: Staphylococcus aureus; assay: Antibacterial activity against methicillin-resistant Staphylococcus aureus H 5996/08 after 48 hrs by microdilution broth method; assay type: functional; details: H 5996/08, 48 h
[18] = system: Candida albicans; assay: Antifungal activity against Candida albicans ATCC 44859 after 24 hrs by microdilution broth method; assay type: functional; details: ATCC 44859, 24 h; in short: as §1
[19] = system: Enterococcus sp.; assay: Antibacterial activity against Enterococcus sp. J 14365/08 after 24 hrs by microdilution broth method; assay type: functional; details: J 14365/08, 24 h; in short: as §2
[20] = system: Enterococcus sp.; assay: Antibacterial activity against Enterococcus sp. J 14365/08 after 48 hrs by microdilution broth method; assay type: functional; details: J 14365/08, 48 h; in short: as §2
[21] = system: Mycobacterium avium; assay: Antimycobacterial activity against Mycobacterium avium 330/80 after 21 days; assay type: functional; details: 330/80, 504 h
[22] = system: Aspergillus fumigatus; assay: Antifungal activity against Aspergillus fumigatus 231 after 48 hrs by microdilution broth method; assay type: functional; details: Aspergillus fumigatus, 231, 48 h; in short: as §1
[23] = system: Trichophyton mentagrophytes; assay: Antifungal activity against Trichophyton mentagrophytes 445 after 48 hrs by microdilution broth method; assay type: functional; details: Trichophyton mentagrophytes, 445, 48 h
[24] = system: Lichtheimia corymbifera; assay: Antifungal activity against Absidia corymbifera 272 after 48 hrs by microdilution broth method; assay type: functional; details: Lichtheimia corymbifera, 272, 48 h; in short: as §1
[25] = system: Pichia kudriavzevii; assay: Antifungal activity against Candida krusei E28 after 48 hrs by microdilution broth method; assay type: functional; details: E28, 48 h; in short: as §1
[26] = system: Mycobacterium tuberculosis; assay: Antimycobacterial activity against Mycobacterium tuberculosis H37Rv 331/88 after 21 days; assay type: functional; details: H37Rv 331/88, 504 h
[27] = system: Staphylococcus aureus; assay: Antibacterial activity against methicillin-resistant Staphylococcus aureus H 5996/08 after 24 hrs by microdilution broth method; assay type: functional; details: H 5996/08, 24 h
[28] = system: Mycobacterium kansasii; assay: Antimycobacterial activity against Mycobacterium kansasii 235/80 after 7 days; assay type: functional; details: 235/80, 168 h; in short: as §3
[29] = system: Mycobacterium kansasii; assay: Antimycobacterial activity against Mycobacterium kansasii 6509/96 after 21 days; assay type: functional; details: 6509/96, 504 h; in short: as §3
[30] = system: Pseudomonas aeruginosa; assay: Antibacterial activity against Pseudomonas aeruginosa CCM 1961 after 48 hrs by microdilution broth method; assay type: functional; details: CCM 1961, 48 h; in short: as §2
[31] = system: Escherichia coli; assay: Antibacterial activity against Escherichia coli CCM4517 after 48 hrs by microdilution broth method; assay type: functional; details: CCM4517, 48 h; in short: as §2
[32] = system: Mycobacterium kansasii; assay: Antimycobacterial activity against Mycobacterium kansasii 6509/96 after 7 days; assay type: functional; details: 6509/96, 168 h; in short: as §3
[33] = system: Pichia kudriavzevii; assay: Antifungal activity against Candida krusei E28 after 24 hrs by microdilution broth method; assay type: functional; details: E28, 24 h; in short: as §1
[34] = system: Mycobacterium kansasii; assay: Antimycobacterial activity against Mycobacterium kansasii 235/80 after 14 days; assay type: functional; details: 235/80, 336 h; in short: as §3
[35] = system: Escherichia coli; assay: Antibacterial activity against Escherichia coli CCM4517 after 24 hrs by microdilution broth method; assay type: functional; details: CCM4517, 24 h; in short: as §2
[36] = system: Staphylococcus aureus; assay: Antibacterial activity against Staphylococcus aureus CCM 4516/08 after 48 hrs by microdilution broth method; assay type: functional; details: CCM 4516/08, 48 h
[37] = system: Klebsiella pneumoniae; assay: Antibacterial activity against Klebsiella pneumoniae D 11750/08 after 48 hrs by microdilution broth method; assay type: functional; details: D 11750/08, 48 h; in short: as §2
[38] = system: HepG2; assay: Cytotoxicity against human HepG2 cells after 24 hrs […]; assay type: cell-based; details: HepG2, 24 h
[39] = system: Klebsiella pneumoniae; assay: Antibacterial activity against ESBL-positive Klebsiella pneumoniae J 14368/08 after 24 hrs by microdilution broth method; assay type: functional; details: J 14368/08, 24 h; in short: as §2
[40] = system: Mycobacterium tuberculosis; assay: Antimycobacterial activity against Mycobacterium tuberculosis H37Rv 331/88 after 14 days; assay type: functional; details: H37Rv 331/88, 336 h
[41] = system: Mycobacterium kansasii; assay: Antimycobacterial activity against Mycobacterium kansasii 6509/96 after 14 days; assay type: functional; details: 6509/96, 336 h; in short: as §3
[42] = system: Candida tropicalis; assay: Antifungal activity against Candida tropicalis 156 after 48 hrs by microdilution broth method; assay type: functional; details: Candida tropicalis, 156, 48 h; in short: as §1
[43] = system: Staphylococcus epidermidis; assay: Antibacterial activity against Staphylococcus epidermidis H 6966/08 after 24 hrs by microdilution broth method; assay type: functional; details: H 6966/08, 24 h; in short: as §2
[44] = system: Candida tropicalis; assay: Antifungal activity against Candida tropicalis 156 after 24 hrs by microdilution broth method; assay type: functional; details: Candida tropicalis, 156, 24 h; in short: as §1

SMILES: O=C(Nc1cc(C(F)(F)F)cc(C(F)(F)F)c1)c1ccc([N+](=O)[O-])cc1O
- MIC [1]: > 500 µM
- MIC [2]: > 500 µM
- MIC [3]: > 500 µM
- MIC [4]: > 500 µM
- MIC [5]: 1.95 µM (≈ 0.769 µg/mL)
- MIC [6]: > 500 µM
- MIC [7]: 32 µM (≈ 12.6 µg/mL)
- Selectivity Index [8]: 0.55
- MIC [9]: > 500 µM
- MIC [10]: 16 µM (≈ 6.31 µg/mL)
- MIC [11]: > 500 µM
- MIC [12]: > 500 µM
- MIC [13]: > 500 µM
- MIC [14]: > 500 µM
- MIC [15]: 1.95 µM (≈ 0.769 µg/mL)
- MIC [16]: > 500 µM
- MIC [17]: 0.98 µM (≈ 0.386 µg/mL)
- MIC [18]: > 500 µM
- MIC [19]: 62.5 µM (≈ 24.6 µg/mL)
- MIC [20]: 125 µM (≈ 49.3 µg/mL)
- MIC [21]: 32 µM (≈ 12.6 µg/mL)
- MIC [22]: > 500 µM
- MIC [23]: > 500 µM
- MIC [24]: > 500 µM
- MIC [25]: > 500 µM
- MIC [26]: 8 µM (≈ 3.15 µg/mL)
- MIC [27]: 0.98 µM (≈ 0.386 µg/mL)
- MIC [28]: 8 µM (≈ 3.15 µg/mL)
- MIC [29]: 16 µM (≈ 6.31 µg/mL)
- MIC [30]: > 500 µM
- MIC [31]: > 500 µM
- MIC [32]: 16 µM (≈ 6.31 µg/mL)
- MIC [33]: > 500 µM
- MIC [34]: 16 µM (≈ 6.31 µg/mL)
- MIC [35]: > 500 µM
- MIC [36]: 1.95 µM (≈ 0.769 µg/mL)
- MIC [37]: > 500 µM
- IC50 [38]: 4.4 µM
- MIC [39]: > 500 µM
- MIC [40]: 4 µM (≈ 1.58 µg/mL)
- MIC [41]: 16 µM (≈ 6.31 µg/mL)
- MIC [42]: > 500 µM
- MIC [43]: 1.95 µM (≈ 0.769 µg/mL)
- MIC [44]: > 500 µM

SMILES: O=C(Nc1cc(C(F)(F)F)cc(C(F)(F)F)c1)c1cc([N+](=O)[O-])ccc1O
- MIC [1]: > 500 µM
- MIC [2]: > 500 µM
- MIC [3]: > 500 µM
- MIC [4]: > 500 µM
- MIC [5]: 15.6 µM (≈ 6.16 µg/mL)
- MIC [6]: > 500 µM
- MIC [7]: 32 µM (≈ 12.6 µg/mL)
- Selectivity Index [8]: 0.869
- MIC [9]: > 500 µM
- MIC [10]: 32 µM (≈ 12.6 µg/mL)
- MIC [11]: > 500 µM
- MIC [12]: > 500 µM
- MIC [13]: > 500 µM
- MIC [14]: > 500 µM
- MIC [15]: 3.9 µM (≈ 1.54 µg/mL)
- MIC [16]: > 500 µM
- MIC [17]: 7.81 µM (≈ 3.08 µg/mL)
- MIC [18]: > 500 µM
- MIC [19]: 500 µM (≈ 197 µg/mL)
- MIC [20]: 500 µM (≈ 197 µg/mL)
- MIC [21]: 32 µM (≈ 12.6 µg/mL)
- MIC [22]: > 500 µM
- MIC [23]: > 500 µM
- MIC [24]: > 500 µM
- MIC [25]: > 500 µM
- MIC [26]: 16 µM (≈ 6.31 µg/mL)
- MIC [27]: 7.81 µM (≈ 3.08 µg/mL)
- MIC [28]: 16 µM (≈ 6.31 µg/mL)
- MIC [29]: 32 µM (≈ 12.6 µg/mL)
- MIC [30]: > 500 µM
- MIC [31]: > 500 µM
- MIC [32]: 16 µM (≈ 6.31 µg/mL)
- MIC [33]: > 500 µM
- MIC [34]: 32 µM (≈ 12.6 µg/mL)
- MIC [35]: > 500 µM
- MIC [36]: 3.9 µM (≈ 1.54 µg/mL)
- MIC [37]: > 500 µM
- IC50 [38]: 13.9 µM
- MIC [39]: > 500 µM
- MIC [40]: 16 µM (≈ 6.31 µg/mL)
- MIC [41]: 32 µM (≈ 12.6 µg/mL)
- MIC [42]: > 500 µM
- MIC [43]: 15.6 µM (≈ 6.16 µg/mL)
- MIC [44]: > 500 µM
